Publication PMC4084507 (Chembiochem : a European journal of chemical biology, 2014)
Like-named read-outs stand apart in the source and are kept apart here.

Tests used:
[1] = target: AtsB (Mycobacterium tuberculosis, UniProt O65931); details: 10 µM probe, 7-8 min; native gel-resolved lysate
[2] = test system: Helix pomatia sulfatase; assay: fluorogenic hydrolysis assay; type: biochemical; details: read-out: Helix pomatia ^[b]; potassium acetate buffer pH 5.0, 37 °C
In short: (§1)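 Commercial Helix pomatia sulfatase was incubated with the fluorogenic sulfate substrate in potassium acetate buffer (pH 5.0) at 37 °C. Formation of the released fluorophore was monitored over time. Substrate-only reactions without enzyme served as the background control. KM and Vmax (pmoles/sec) were derived from the kinetics, and Vmax/KM was calculated from them.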

[3] = test system: Helix pomatia sulfatase; assay: fluorogenic hydrolysis assay; type: biochemical; details: read-out: Helix pomatia ^[b]; potassium acetate buffer pH 5.0, 37 °C; remark: listed apart in the source
In short: as §1

Row | Compound | in-gel fluorescence after native gel of lysate [1] | Km [2] [µM] | Km [3] [µM]
1 | O=c1ccc2nc3ccc(OS(=O)(=O)O)cc3oc-2c1 [RS] | AtsB can hydrolyze both RS and DDAO-sulfate, but not MFS | 17.5 ± 0.9 | –
2 | CC1(C)C2=C(Cl)C(=O)C(Cl)=CC2=Nc2ccc(OS(=O)(=O)O)cc21 [DDAO-sulfate] | AtsB can hydrolyze both RS and DDAO-sulfate, but not MFS | – | –
3 | COc1ccc2c(c1)Oc1cc(OS(=O)(=O)O)ccc1C21OC(=O)c2ccccc21 (stereo not shown) [MFS] | – | – | 24.8 ± 2.2
